Source: PubChem
The entries come from a sample that favours hits as a whole.
PDI turbidity – PDI (human) enzyme inhibition; inhibition, % at 10 µM; P07237; actives 0.052% (n = 350,000); PDI insulin aggregation turbidity, A650, 90 min;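 active = mean inhibition across replicates of 30% or more, whatever share of single replicates reach that level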
ERp5 inh – blocks human ERp5 reductase activity on insulin | ERp5 insulin aggregation, absorbance 650 nm, 90 min | inhibition, % at 9.99 µM | actives 0.05% (n = 350,000) | AID 651711;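 active = mean replicate inhibition above about 25%, with every replicate also reaching it, limit read from the data, passing the limit was not always enough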
FGF22 binding-1 – shifts melting point of recombinant human FGF22; Q9HCT0; recombinant FGF22 thermal shift, SYPRO orange fluorescence; percent of sucrose octasulfate shift, DMSO zero; activity (Tm shift, normalised), % at 9.99 µM; actives 1.5% (n = 340,000); AID 651658;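 active = mean Tm shift, scaled 0 neutral to 100 positive control, at about 1.3% or above, every replicate too, limit read from the data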
Target sequence (Q9HCT0 whole entry, looked up): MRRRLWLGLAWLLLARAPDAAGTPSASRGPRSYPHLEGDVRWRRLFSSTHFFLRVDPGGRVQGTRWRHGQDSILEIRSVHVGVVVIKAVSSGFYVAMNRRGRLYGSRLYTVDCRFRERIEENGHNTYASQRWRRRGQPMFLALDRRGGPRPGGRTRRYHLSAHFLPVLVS
S100A4 MyoIIA – inhibitors of human S100A4 binding to myosin IIA peptide. S100A4/TAMRA-MyoIIA peptide fluorescence polarization. inhibition, % at 10.7 µM. actives 0.14% (n = 360,000). AID 652163;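 active = mean inhibition of at least 70% across replicates, with every replicate also reaching that level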
Target sequence (P26447 whole entry, looked up): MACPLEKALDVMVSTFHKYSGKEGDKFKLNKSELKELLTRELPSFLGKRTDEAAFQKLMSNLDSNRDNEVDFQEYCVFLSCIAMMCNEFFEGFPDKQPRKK
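assay system = human S100A4 monomer with TAMRA-labelled myosin IIA peptide | also added = labelled myosin peptide probe, 5 nM | incubation = 5 min between mix addition and reading | control set = DMSO and TFP controls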
ERAP1 inh – inhibitors of human ERAP1 aminopeptidase | recombinant ERAP1, Leu-AMC fluorescence, 60 min | inhibition, % at 10.7 µM | actives 0.15% (n = 340,000) | AID 652197;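 active = mean replicate inhibition of at least 30%, or all replicates individually reaching that 30% level; inactive = mean below 30% and not every replicate reaching it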
FGF22 binding-2 – binds human FGF22 shifting its melting temperature; thermal shift activity, °C (ΔTm) at 38 µM; shares compounds with FGF22 binding-1; recombinant FGF22 thermal shift, SYPRO orange fluorescence; AID 720646; actives 2% (n = 1,000);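 active = fitted rise in melting shift crosses a set limit at or below the top valid dose tested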
FGF22 TSA – FGF22 (human) binding by thermal shift | Tm shift (activity), % at 38 µM | 50 tested, under 10 active | Thermal shift assay, SYPRO orange, melting temperature shift | shares compounds with FGF22 binding-1 | AID 743017;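 active = compounds whose fitted dose curve of melting temperature shift rises past a set threshold within the tested doses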
SYPRO no-protein – counter-screen for FGF22 binders: compound-only thermal shift, no protein | shares compounds with FGF22 binding-1 | compound-only SYPRO orange thermal shift counter-screen | AC50, µM (titrated, usually from 38 µM) | actives 2% (n = 1,000);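 active = rising signal whose fitted curve reaches the 0.54 level within the top valid dose, showing a melting point, actives reach about 13 µM in these data; inactive = the rest, including activity in the opposite direction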; also: value is where the raw curve crosses a fixed level and not half-maximal
A number is an active result; n = inactive; x = not tested or not shown.

SMILES	PDI turbidity	ERp5 inh	FGF22 binding-1	S100A4 MyoIIA	ERAP1 inh	FGF22 binding-2	SYPRO no-protein	others
CN(CC(=O)Nc1ccccc1Cl)C(=O)COC(=O)c1nc(Cl)ccc1Cl	n	n	1.6	n	n	n	n
O=[N+]([O-])c1cc(CS(=O)(=O)Oc2ccc(Cl)cc2)c(O)c([N+](=O)[O-])c1	n	n	1.4	n	n	n	n
O=c1[nH]c(-c2ccccc2)cn1C1CCN(Cc2ccc(-c3nc4ccccc4nc3-c3ccccc3)cc2)CC1	x	n	n	n	n	x	x
COC(=O)c1cc(F)c(-n2cncn2)c(F)c1	n	n	n	n	n	x	x
O=[N+]([O-])c1cccc(S(=O)(=O)Nc2ccc(-c3ccc(N4CCCC4)nn3)cc2)c1	n	n	1.6	n	n	n	n
CCCCn1cnc2c(SCc3cccc(F)c3)nc(N)nc21	n	n	23	n	n	n	n
COc1ccc(CCN2CC(C(=O)NCCCn3nc(C)cc3C)CCC2=O)cc1 (configuration not stated)	n	n	n	n	n	x	x
C[C@@H]1CN([C@@H](C)CO)C(=O)c2cc(NS(=O)(=O)c3ccc(Cl)cc3)ccc2O[C@H]1CN(C)C(=O)NC1CCCCC1	x	n	n	n	n	x	x
O=C(C=Cc1cccc(Cl)c1)c1ccccc1	n	n	n	n	n	x	x
COc1ccccc1NC(=O)/C=C/c1ccc2c(c1)OCO2	n	n	n	n	n	x	x
O=[N+]([O-])c1ccc2nc(-c3ccc(Cl)cc3)[nH]c2c1	n	n	1.8	n	n	n	n
CCc1nc2nc(C)c(NS(=O)(=O)c3ccc(Br)s3)c(=O)n2[nH]1	n	n	n	n	n	x	x
CC(=O)Nc1ccc(/C(C)=N/Nc2nc(Nc3ccccc3)nc(N3CCOCC3)n2)cc1	n	n	1.6	n	n	n	n
Oc1ccc(-c2cnc3ccccc3n2)cc1	n	n	25	n	n	n	n
CC(=O)c1c(C)nc(-c2ccc(OCC(=O)Nc3cccc(C)c3C)cc2)n1O	n	n	2.2	n	n	n	n
COc1ccc(C(=O)Nc2ccccc2N2CCOCC2)cc1S(=O)(=O)N1CCOCC1	n	n	21	n	n	n	n
C[C@H](CO)N1C[C@H](C)[C@@H](CN(C)C(=O)Nc2cccc3ccccc23)OCCCC[C@H](C)Oc2ccc(NS(=O)(=O)c3ccc(Cl)cc3)cc2C1=O	x	n	n	n	n	x	x
COc1cc(/C=N/NC(=O)c2ccncc2)ccc1OCC(=O)Nc1cccc([N+](=O)[O-])c1	n	n	1.9	n	n	n	n
Cc1ccc(S(=O)(=O)N[C@H]2CC[C@@H](CCn3cc(-c4ccccc4F)nn3)O[C@H]2CO)cc1	x	n	n	n	n	x	x
CC(C)N1CCN(Cc2ccc(-c3ccccc3)cc2)CC1CCO (configuration not stated)	n	n	n	n	n	x	x
Cn1cccc1CC(=O)NNC(=S)Nc1ccc(Cl)cc1Cl	n	x	x	x	x	x	x
CCCn1c(N)c(N(CCOC)C(=O)c2ccc([N+](=O)[O-])cc2Cl)c(=O)[nH]c1=O	n	n	n	n	n	x	x
O=C(Nc1ccc2c(c1)OCO2)c1cnn2cccnc12	n	n	1.9	n	n	n	n
Cc1ccc(S(=O)(=O)N(C)C[C@H]2Oc3ncc(Br)cc3C(=O)N([C@@H](C)CO)C[C@H]2C)cc1	x	n	5.3	n	n	n	n
COc1ccc(NC(=O)Nc2ccc3c(c2)C(=O)N([C@@H](C)CO)C[C@H](C)[C@H](CN(C)C(=O)C2CCCCC2)OCCCC[C@@H](C)O3)cc1	x	n	n	n	n	x	x
COC(=O)[C@]1(C)N[C@H](CN(C)S(=O)(=O)c2ccc(C(C)(C)C)cc2)[C@@H]2C(=O)N(C)C(=O)[C@@H]21	n	n	n	n	n	x	x
N#C[C@@H]1[C@H](c2ccc(C3=CCCCC3)cc2)[C@H](CO)N1S(=O)(=O)c1ccccc1	x	n	n	n	n	x	x
